Measured values as given in ChEMBL document CHEMBL5252539, “In vitro biological evaluation of new antimycobacterial salicylanilide-tuftsin conjugates” (Eur J Med Chem, 2017).
≈ marks a conversion by molar mass, not a printed value. Calls of active or inactive are those of the source. The calls are words filed in the database; no cut-off is given here. *1 amine or outer side, *2 acyl side, *3 side chain or, on linkers, in order; H or OH if unused. Where a SMILES comes first, the peptide text is derived from it. [ ]: non-standard residue; d: D form. The star is where a group is joined. X4 = O=C(Nc1ccc(C(F)(F)F)cc1)c1cc(/C=N\OCC(=O)*)ccc1O; X2 = C/C(=N\OCC(=O)*)c1ccc(NC(=O)c2cc(Br)ccc2O)cc1; X1 = C/C(=N\OCC(=O)[*:2])c1ccc(N[*:1])cc1; Benzoyl(5-Br-2-OH) = O=C(c1cc(Br)ccc1O)*; Palmitoyl = CCCCCCCCCCCCCCCC(=O)*; Decanoyl = CCCCCCCCCC(=O)*; Butyryl = CCCC(=O)*

What was measured:
[1] = Selectivity index, ratio of IC50 for cytostatic activity against human HepG2 cells to MIC for antimycobacterial activity against Mycobacterium tuberculosis H37Rv ATCC 27294; assay type: toxicity, cell-based; settings: read-out: Selectivity Index
How it was run: (§1)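 MTT assay on MonoMac6 or HepG2 cells after 24 h exposure, top concentration 200 µM. SI = IC50 (µM)/MIC (µM) against H37Rv from the 4-week Sula medium assay.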

[2] = tested on: Mycobacterium tuberculosis; assay: Antimycobacterial activity against Mycobacterium tuberculosis H37Rv ATCC 27294 assessed as reduction in bacterial growth after 21 days by serial dilution method; assay type: functional; settings: H37Rv ATCC 27294, 504 h, time 21 day
How it was run: (§2)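 Broth MIC in Sula semisynthetic medium, pH 6.5; 4-week incubation, with 21-day values […] where indicated. Drug-free inoculated bacteria served as growth control. MIC also expressed as drug content (µg/mL) = MIC (µM) × average SAL molar mass × number of SAL per conjugate / 1000.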

[3] = tested on: HepG2; assay: Cytostatic activity against human HepG2 cells assessed as reduction in cell viability incubated for 24 hrs by MTT assay; assay type: functional, cell-based; settings: HepG2, 24 h
How it was run: (§3)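 MTT viability assay after 24 h exposure of MonoMac6 human monocytic cells or HepG2 human hepatocellular carcinoma cells. Top concentration 200 μM. IC50 taken from dose-response curves as the concentration reducing viability to 50% of maximal.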

[4] = Selectivity index, ratio of IC50 for cytostatic activity against human MONO-MAC-6 cells to MIC for antimycobacterial activity against Mycobacterium tuberculosis H37Rv ATCC 27294; assay type: toxicity, cell-based; settings: read-out: Selectivity Index; how it was run: as §1
[5] = tested on: MONO-MAC-6; assay: Cytostatic activity against human MONO-MAC-6 cells assessed as reduction in cell viability incubated for 24 hrs by MTT assay; assay type: functional, cell-based; settings: MONO-MAC-6, 24 h; how it was run: as §3
[6] = tested on: Mycobacterium tuberculosis; assay: […] antimycobacterial activity against Mycobacterium tuberculosis H37Rv ATCC 27294 infected in human MONO-MAC-6 cells assessed as reduction in colony forming unit at 250 uM for 6 days by colony counting based analysis; assay type: functional, organism-based; settings: time 6.0 day
How it was run: (§4)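 MonoMac6 monolayers infected with H37Rv, then treated with compound at 125 or 250 µM for 3 days. Treatment repeated with fresh compound solution for another 3 days. Intracellular bacteria quantified as CFU against untreated infected cells.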

[7] = tested on: Mycobacterium tuberculosis; assay: Antimycobacterial activity against Mycobacterium tuberculosis H37Rv ATCC 27294 assessed as reduction in colony forming unit after 28 days by serial dilution method; assay type: functional, organism-based; settings: time 28.0 day
How it was run: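 After the 4-week MIC incubation in Sula semisynthetic medium (pH 6.5), growth inhibition confirmed by plating on Löwenstein-Jensen solid medium and counting colony forming units.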

[8] = tested on: Mycobacterium tuberculosis; assay: […] antimycobacterial activity against Mycobacterium tuberculosis H37Rv ATCC 27294 infected in human MONO-MAC-6 cells assessed as reduction in colony forming unit at 125 uM for 6 days by colony counting based analysis; assay type: functional, organism-based; settings: time 6.0 day; how it was run: as §4
[9] = tested on: Mycobacteroides abscessus; assay: Antimycobacterial activity against Mycobacterium abscessus ATCC 19977 assessed as reduction in colony forming unit after 7 days by serial dilution method; assay type: functional, organism-based; settings: time 7.0 day
How it was run: (§5)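 MIC determined in Sula semisynthetic medium, pH 6.5, 1 week incubation. Growth inhibition confirmed by plating on Löwenstein-Jensen solid medium and counting CFU. Bacteria inoculated without drug served as growth control.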

[10] = tested on: Mycobacterium tuberculosis; assay: Antimycobacterial activity against Mycobacterium tuberculosis H37Rv ATCC 27294 assessed as reduction in bacterial growth after 28 days by serial dilution method; assay type: functional; settings: H37Rv ATCC 27294, 672 h, time 28 day; how it was run: as §2
[11] = Stability in rat liver lysosomal homogenate assessed as drug degradation at 50 uM and measured upto 24 hrs by HPLC-MS analysis; assay type: ADME, subcellular, Lysosome; settings: tissue homogenate
How it was run: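 Conjugates incubated in rat liver lysosomal homogenate. Reaction mixtures sampled at 5 min, 1 h, 2 h, 4 h, 8 h and 24 h and analysed by HPLC-MS (chromatograms and mass spectra) to identify intact conjugate, fragments and cleavage sites.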

[12] = Retention time of the compound by RP-HPLC analysis; assay type: physicochemical
How it was run: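 Analytical RP-HPLC on a C18 column (5 μm, 100 Å, 4.6 × 150 mm). Eluent A 0.1% TFA in water, eluent B 0.1% TFA in acetonitrile-water 80:20. Gradient 0% B for 5 min, to 60% B at 15 min, to 100% B at 25 min. Flow 1 mL/min, detection at 220 nm.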

[13] = tested on: Mycobacteroides abscessus; assay: Antimycobacterial activity against Mycobacterium abscessus ATCC 19977 assessed as reduction in bacterial growth after 7 days by serial dilution method; assay type: functional; settings: ATCC 19977, 168 h, time 7 day; how it was run: as §5
[14] = Cytotoxicity against mouse bone marrow derived macrophages assessed as reduction in cell viability incubated for 48 hrs by MTT assay; assay type: toxicity, cell-based, Macrophage
How it was run: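 Murine bone marrow-derived macrophages exposed for 48 h, viability by MTT. Highest concentration tested 100 µM. IC50 taken from dose-response curves.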

[15] = Selectivity index, ratio of IC50 for cytotoxicity against mouse bone marrow derived macrophages to MIC for antimycobacterial activity against Mycobacterium tuberculosis H37Rv ATCC 27294; assay type: toxicity; settings: read-out: Selectivity Index
How it was run: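 Murine bone marrow-derived macrophages exposed for 48 h, top concentration 100 µM. Viability read by MTT and IC50 taken from dose-response curves. SI = IC50/MIC against H37Rv.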

Row | Structure (SMILES) | selectivity ratio [1] | MIC [2] [µM] | IC50 [3] [µM] | selectivity ratio [4] | IC50 [5] [µM] | Activity [6] | Activity [7] | Activity [8] | Activity [9] | MIC [10] [µM] | Stability [11] | Retention_time [12] [min] | MIC [13] [µM] | IC50 at 48 h [14] [µM] | selectivity ratio [15]
1 | C/C(=N\OCC(=O)N[C@H](C(=O)O)[C@@H](C)O)c1ccc(NC(=O)c2cc(Br)ccc2O)cc1 | > 0.5 | 394 (≈ 200 µg/mL) | > 200 | > 0.5 | > 200 | Active | Active | Active | Active | – | – | – | – | – | –
2 | C/C(=N\OCC(=O)N[C@H](C(=O)N[C@@H](CCCCN)C(=O)N1CCC[C@H]1C(=O)N[C@@H](CCCCN)C(=O)NCC(=O)N[C@H](C(=O)N[C@@H](CCCCN)C(=O)N1CCC[C@H]1C(=O)N[C@@H](CCCCN)C(=O)NCC(N)=O)[C@@H](C)O)[C@@H](C)O)c1ccc(NC(=O)c2cc(Br)ccc2O)cc1 ({Benzoyl(5-Br-2-OH)}-[X1]TKPKGTKPKG-NH2) | > 1.1 | – | > 200 | > 1.1 | > 200 | Active | Active | Active | Active | 175 (≈ 250 µg/mL) | Unstable | 14.9 | 56 (≈ 80.1 µg/mL) | – | –
3 | C/C(=N\OCC(=O)NCC(=O)O)c1ccc(NC(=O)c2cc(Br)ccc2O)cc1 | > 0.9 | 215 (≈ 100 µg/mL) | > 200 | > 0.9 | > 200 | Active | Active | Active | Active | – | – | – | – | – | –
4 | CCCC(=O)NCCCC[C@H](NC(=O)[C@@H]1CCCN1C(=O)[C@H](CCCCN)NC(=O)[C@@H](NC(=O)CO/N=C(\C)c1ccc(NC(=O)c2cc(Br)ccc2O)cc1)[C@@H](C)O)C(=O)NCC(=O)N[C@H](C(=O)N[C@@H](CCCCN)C(=O)N1CCC[C@H]1C(=O)N[C@@H](CCCCN)C(=O)NCC(=O)N[C@H](C(=O)N[C@@H](CCCCN)C(=O)N1CCC[C@H]1C(=O)N[C@@H](CCCCN)C(=O)NCC(=O)N[C@H](C(=O)N[C@@H](CCCCN)C(=O)N1CCC[C@H]1C(=O)N[C@@H](CCCCN)C(=O)NCC(N)=O)[C@@H](C)O)[C@@H](C)O)[C@@H](C)O ({Benzoyl(5-Br-2-OH)}-[X1]TKPK(Butyryl)GTKPKGTKPKGTKPKG-NH2) | 1.3 | – | 81.6 | > 3.2 | > 200 | Active | Active | Active | Active | 63.4 (≈ 160 µg/mL) | – | 14.7 | 79.3 (≈ 200 µg/mL) | – | –
5 | CCCCCCCCCCCCCCCC(=O)NCCCC[C@H](NC(=O)[C@@H]1CCCN1C(=O)[C@H](CCCCN)NC(=O)[C@@H](NC(=O)CNC(=O)[C@H](CCCCN)NC(=O)[C@@H]1CCCN1C(=O)[C@H](CCCCN)NC(=O)[C@@H](NC(=O)CNC(=O)[C@H](CCCCN)NC(=O)[C@@H]1CCCN1C(=O)[C@H](CCCCN)NC(=O)[C@@H](NC(=O)CO/N=C(\C)c1ccc(NC(=O)c2cc(Br)ccc2O)cc1)[C@@H](C)O)[C@@H](C)O)[C@@H](C)O)C(=O)NCC(=O)N[C@H](C(=O)N[C@@H](CCCCN)C(=O)N1CCC[C@H]1C(=O)N[C@@H](CCCCN)C(=O)NCC(N)=O)[C@@H](C)O ({Benzoyl(5-Br-2-OH)}-[X1]TKPKGTKPKGTKPK(Palmitoyl)GTKPKG-NH2) | 0.5 | 74.3 (≈ 200 µg/mL) | 40.4 | 0.3 | 20.9 | Active | Active | Active | Active | – | Unstable | 17.3 | 74.3 (≈ 200 µg/mL) | – | –
6 | C/C(=N\OCC(=O)NCCCC[C@H](NC(=O)[C@@H]1CCCN1C(=O)[C@H](CCCCN)NC(=O)[C@@H](NC(=O)CO/N=C(\C)c1ccc(NC(=O)c2cc(Br)ccc2O)cc1)[C@@H](C)O)C(=O)NCC(=O)N[C@H](C(=O)N[C@@H](CCCCN)C(=O)N1CCC[C@H]1C(=O)N[C@@H](CCCCN)C(=O)NCC(=O)N[C@H](C(=O)N[C@@H](CCCCN)C(=O)N1CCC[C@H]1C(=O)N[C@@H](CCCCN)C(=O)NCC(=O)N[C@H](C(=O)N[C@@H](CCCCN)C(=O)N1CCC[C@H]1C(=O)N[C@@H](CCCCN)C(=O)NCC(N)=O)[C@@H](C)O)[C@@H](C)O)[C@@H](C)O)c1ccc(NC(=O)c2cc(Br)ccc2O)cc1 ({Benzoyl(5-Br-2-OH)}-[X1]TKPK(X2)GTKPKGTKPKGTKPKG-NH2) | 1.9 | – | 79.7 | 0.9 | 39.1 | Active | Active | inactive | Active | 42.2 (≈ 120 µg/mL) | Unstable | 16.3 | 70.4 (≈ 200 µg/mL) | – | –
7 | C[C@@H](O)[C@H](NC(=O)CNC(=O)[C@H](CCCCN)NC(=O)[C@@H]1CCCN1C(=O)[C@H](CCCCN)NC(=O)[C@@H](NC(=O)CNC(=O)[C@H](CCCCN)NC(=O)[C@@H]1CCCN1C(=O)[C@H](CCCCN)NC(=O)[C@@H](NC(=O)CNC(=O)[C@H](CCCCN)NC(=O)[C@@H]1CCCN1C(=O)[C@H](CCCCN)NC(=O)[C@@H](NC(=O)CO/N=C\c1ccc(O)c(C(=O)Nc2ccc(C(F)(F)F)cc2)c1)[C@@H](C)O)[C@@H](C)O)[C@@H](C)O)C(=O)N[C@@H](CCCCN)C(=O)N1CCC[C@H]1C(=O)N[C@@H](CCCCN)C(=O)NCC(N)=O (X4-TKPKGTKPKGTKPKGTKPKG-NH2) | > 2.4 | 82.4 (≈ 200 µg/mL) | > 200 | > 2.4 | > 200 | Active | Active | Active | Active | – | – | – | 41.2 (≈ 100 µg/mL) | – | –
8 | CC(=O)c1ccc(NC(=O)c2cc(Br)ccc2O)cc1 | 2.1 | – | 15.9 | 2.5 | 18.6 | – | Active | – | Active | 7.5 (≈ 2.51 µg/mL) | – | – | 59.8 (≈ 20 µg/mL) | 76.5 | 10.2
9 | CCCCCCCCCCCCCCCC(=O)NCCCC[C@H](NC(=O)[C@@H]1CCCN1C(=O)[C@H](CCCCN)NC(=O)[C@@H](NC(=O)CO/N=C(\C)c1ccc(NC(=O)c2cc(Br)ccc2O)cc1)[C@@H](C)O)C(=O)NCC(N)=O ({Benzoyl(5-Br-2-OH)}-[X1]TKPK(Palmitoyl)G-NH2) | 0.1 | 173 (≈ 200 µg/mL) | 23.2 | 0.3 | 53.8 | Active | Active | Active | Active | – | Unstable | – | 173 (≈ 200 µg/mL) | – | –
10 | CCCCCCCCCC(=O)NCCCC[C@H](NC(=O)[C@@H]1CCCN1C(=O)[C@H](CCCCN)NC(=O)[C@@H](NC(=O)CO/N=C(\C)c1ccc(NC(=O)c2cc(Br)ccc2O)cc1)[C@@H](C)O)C(=O)NCC(N)=O ({Benzoyl(5-Br-2-OH)}-[X1]TKPK(Decanoyl)G-NH2) | 0.3 | 186 (≈ 200 µg/mL) | 55.8 | 0.4 | 72.6 | Active | Active | Active | Active | – | Unstable | – | 186 (≈ 200 µg/mL) | – | –
